rRNA inh HTS = inhibitors of bacterial rRNA selective over humanized ribosomes. E. coli WT GFP vs humanized-ribosome RFP mutants, fluorescence, 24 h; hits give low values; DMSO median 0, no signal -100. GFP signal change (wild-type ribosome), % (test concentration not listed). 350,000 compounds, 1.6% hits. AID 720706;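 active means significant combined selectivity score with lowered wild-type GFP, culture density cut under 30%, mutant RFP and density less affected; inactive means any of these conditions unmet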
ERAP1 HTS inh = blocks human ERAP1 aminopeptidase activity. inhibition, % at 10.7 µM. recombinant ERAP1, Leu-AMC fluorescence, 60 min. 340,000 compounds, 0.15% hits. Q9NZ08;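 active means mean replicate inhibition of at least 30%, or all replicates individually reaching that 30% level; inactive means mean below 30% and not every replicate reaching it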;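 further: 0% = neutral control wells and 100% = L-leucinethiol positive control wells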
Target sequence (Q9NZ08 whole entry, looked up): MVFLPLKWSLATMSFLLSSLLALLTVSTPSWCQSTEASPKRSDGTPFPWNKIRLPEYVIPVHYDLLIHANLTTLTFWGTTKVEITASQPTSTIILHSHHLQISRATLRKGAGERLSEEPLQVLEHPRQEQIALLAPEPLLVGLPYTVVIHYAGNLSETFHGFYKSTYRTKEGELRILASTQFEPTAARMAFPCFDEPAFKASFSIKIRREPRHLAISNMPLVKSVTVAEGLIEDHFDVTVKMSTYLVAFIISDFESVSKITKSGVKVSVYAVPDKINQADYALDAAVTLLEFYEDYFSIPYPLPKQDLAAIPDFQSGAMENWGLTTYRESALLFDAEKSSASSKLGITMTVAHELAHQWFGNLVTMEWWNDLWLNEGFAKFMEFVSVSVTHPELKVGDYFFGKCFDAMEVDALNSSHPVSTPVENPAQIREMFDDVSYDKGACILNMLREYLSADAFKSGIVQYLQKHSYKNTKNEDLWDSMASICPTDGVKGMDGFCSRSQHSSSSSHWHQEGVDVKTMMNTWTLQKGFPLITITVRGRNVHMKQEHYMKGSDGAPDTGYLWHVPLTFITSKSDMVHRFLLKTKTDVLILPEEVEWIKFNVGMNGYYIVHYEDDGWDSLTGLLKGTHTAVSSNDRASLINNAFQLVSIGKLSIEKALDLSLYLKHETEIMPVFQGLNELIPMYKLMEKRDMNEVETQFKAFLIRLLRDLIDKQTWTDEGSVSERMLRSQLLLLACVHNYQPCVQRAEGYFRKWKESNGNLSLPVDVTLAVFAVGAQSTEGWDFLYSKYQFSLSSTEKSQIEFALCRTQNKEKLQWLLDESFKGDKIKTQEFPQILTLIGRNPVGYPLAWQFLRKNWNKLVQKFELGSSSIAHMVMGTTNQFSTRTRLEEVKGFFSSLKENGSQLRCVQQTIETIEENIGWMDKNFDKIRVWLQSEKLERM
S100A4 inh HTS = inhibitors of human S100A4 binding to myosin IIA peptide; P26447; S100A4/TAMRA-MyoIIA peptide fluorescence polarization; inhibition, % at 10.7 µM; 360,000 compounds, 0.14% hits; AID 652163;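 active means mean inhibition of at least 70% across replicates, with every replicate also reaching that level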
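Material: human S100A4 monomer with TAMRA-labelled myosin IIA peptide; buffer or medium: HEPES pH 7.2 with CaCl2, KCl, NaCl, DTT, Triton; compound dosing: one concentration per compound; schedule: 5 min incubation before reading; benchmarks: neutral control DMSO, positive control TFP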
CFTR F508del cor = CFTR F508del correction in bronchial cells; CFBE cells, YFP halide quenching; stimulated with forskolin plus potentiator P3; % fluorescence drop versus neutral controls; activity (quench increase), % at 7.58 µM; 350,000 compounds, 0.36% hits; AID 720511;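 active means mean added fluorescence quench of at least 8% versus neutral control, with both replicates also reaching 8%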;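 further: cells transiently co-express mutant CFTR-F508del with the halide-sensitive YFP; corrector assay measuring rescue of mutant channel to the surface after 24 h compound exposure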
SIRT5 inh = inhibitors of human sirtuin-5 desuccinylase | Q9NXA8 | AID 652115 | Purified SirT5, succinyl-peptide AMC, trypsin-coupled fluorescence | 330,000 compounds, 1.1% hits | inhibition, % at 15 µM; in the data active means inhibition above about 15%
Numbers without * were called inactive; · = no result given. In the library only some 3.1% were active in any assay of this set; here they are far more common.

SMILES	rRNA inh HTS	ERAP1 HTS inh	S100A4 inh HTS	CFTR F508del cor	SIRT5 inh
C[C@@H]1CN([C@H](C)CO)C(=O)Cc2cc(NS(=O)(=O)c3ccc(Cl)cc3)ccc2O[C@@H]1CN(C)CC1CCCCC1	-10	-5	-1	-1	·
CC(C)c1ccc(NC2CCCN(C(=O)CC3CCCC3)C2)cc1 (stereo unspecified)	-11	-3	-2	-2	34*
O=C(CCN1CCCCC1)NCC[C@H]1CC[C@H](NS(=O)(=O)c2cccc(F)c2)[C@@H](CO)O1	-2	-3	-3	1	6
C[C@H]1CCCCO[C@H](CN(C)C(=O)Nc2ccc(C(F)(F)F)cc2)[C@@H](C)CN([C@@H](C)CO)C(=O)c2cc(NS(=O)(=O)c3ccc(Cl)cc3)ccc2O1	7	-1	-10	-3	7
CC(C)C(=O)Nc1cccc(COc2ccccc2CN(Cc2ccccc2)C(=O)OC(C)(C)C)c1	15	·	-7	0	18*
CC(C)NC(=O)N(C)C[C@@H]1Oc2ccc(NC(=O)Nc3ccc(F)cc3)cc2C(=O)N([C@H](C)CO)C[C@H]1C	4	1	2	3	-4
CCCCNC(=O)c1onc(CSc2cccc(OC)c2)c1C(=O)NCCCC	5	-2	13	4	·
COc1cc(S(=O)(=O)Nc2ccc(C)cc2)ccc1N=Cc1c(C)c(C#N)c(=O)n(C)c1O	75	5	80*	2	1
O=C(c1ccco1)c1nnn(Cc2ccccc2)c1-c1ccccc1	-36*	9	0	2	0
COc1ccc(NC(=O)CN(C)C(=O)C2CC(=O)N(c3ccc4c(c3)OCCO4)C2)cc1 (stereo unspecified)	12	-1	154*	-4	-1
CC(=O)Nc1ccc(C(=O)N2CCN(C(=O)c3ccco3)CC2)cc1	19	1	-1	0	17*
Cc1noc(C)c1NC(=O)Nc1ccc2c(c1)C(=O)N([C@@H](C)CO)C[C@@H](C)[C@@H](CN(C)C(=O)Nc1c(C)noc1C)OCCCC[C@@H](C)O2	1	-3	-20	2	-3
COc1cc2c(cc1OC)CN1CCc3cc(OC)c(OC)cc3C1C2 (stereo unspecified)	·	1	-1	-2	23*
COc1cc(CCCN2C(=S)NC[C@H]2Cc2ccc(O)cc2)cc(OC)c1OC	-20	-2	2	4	32*
CO[C@@H]1CN(C)C(=O)c2cc(NC(=O)C3CC3)ccc2OC[C@H](C)N(CCC(F)(F)F)C[C@@H]1C	-3	4	-5	2	-5
O=C(Nc1ccccc1F)N[C@H]1CC[C@H](CCNC(=O)C2CCCCC2)O[C@H]1CO	-2	-3	87*	-1	7
C[C@H](CO)N1C[C@H](C)[C@@H](CN(C)C(=O)NC2CCCCC2)Oc2c(NC(=O)Cn3cnnn3)cccc2C1=O	5	·	·	·	·
OCCC1CN(Cc2ccc3c(c2)CCO3)CCN1Cc1ccc(F)cc1 (stereo unspecified)	8	3	74*	1	-2
COc1ccc(S(=O)(=O)Nc2ccc3c(c2)CC(=O)N([C@@H](C)CO)C[C@H](C)[C@@H](CN(C)S(=O)(=O)c2cn(C)cn2)O3)cc1	1	1	-9	-1	-3
O=[N+]([O-])c1ccc(NC(=S)NCc2ccncc2)cc1	-28*	-1	0	-3	-2
CC(C)c1ccccc1NC(=O)c1ccccc1NC(=O)C1CCCCC1	13	-1	-4	-1	1
Cc1cccc(N2CCN(C(=O)CNC(=O)c3cccc([N+](=O)[O-])c3)CC2)c1C	-19*	2	-1	1	-2
CC(=O)N(C)C[C@@H]1Oc2cc(-c3ccccc3F)ccc2S(=O)(=O)N([C@@H](C)CO)C[C@H]1C	-6	2	-4	-2	-3
c1ccc(C[C@H]2CN=C(Nc3ccccc3)N2CC2CCCC2)cc1	-19	·	-2	-1	21*
CCCCCCCCN1[C@@H](CC(=O)O)c2cc(C(F)(F)F)ccc2S1(=O)=O	-9	2	2	0	40*
SMILES	rRNA inh HTS	ERAP1 HTS inh	S100A4 inh HTS	CFTR F508del cor	SIRT5 inh
COc1ccccc1NC(=O)N[C@H]1C=C[C@H](CC(=O)N[C@H](C)c2ccccc2)O[C@H]1CO	-3	-3	5	-1	-2
CCCc1nn2c(=O)cc(CSCC(=O)Nc3nnc(CC)s3)nc2s1	3	1	7	3	-1
Cc1ccc(-c2nc3ccccc3c(=O)o2)cc1	2	-3	-4	·	16*
CO[C@@H]1CC[C@@H]2CCN(C)C(=O)[C@@H](C)[C@H](OC)CN(C)C(=O)c3cc(C#N)ccc3OC[C@@H]1O2	10	-1	12	2	19*
COc1ccc(OC2C(=O)N(Cc3ccc(F)cc3)C2c2ccc(OC)c(OC)c2)cc1 (stereo unspecified)	-9	10	-1	4	-6
COc1cc(/C=C(\C#N)C(=O)c2c[nH]c3ccccc23)cc(OC)c1O	2	4	-1	17*	-1
CC1CC(C)CN(S(=O)(=O)c2ccc3c(c2)oc(=O)n3CC(=O)NCc2cccnc2)C1 (stereo unspecified)	6	·	-2	1	22*
O=C(Nc1cccc(S(=O)(=O)NC2=NCCC2)c1)c1ccccc1F	1	1	-4	-8	-2
CCN(CC)C1=CC2=CC(=C(C#N)C#N)CCC2CC1 (stereo unspecified)	96	9	-1	40*	-5
COc1ccccc1NC(=O)CN1CCC(c2nc3ccc(C)cc3[nH]2)CC1	-26*	0	-3	-1	-6
CCOC(=O)C1=C(C)N=c2s/c(=C/c3ccc(OCC(=O)O)cc3)c(=O)n2C1c1cc(OC)c(OC)c(OC)c1 (stereo unspecified)	8	11	5	-1	·
CC(=O)Nc1ccc2c(c1)C(=O)N(C)C[C@@H](C)[C@H](CN(C)C)O2	3	·	·	·	·
CO[C@H]1CN(C)C(=O)c2ccc(NC(C)=O)cc2OC[C@@H](C)N(C(=O)C2CC2)C[C@@H]1C	4	0	4	2	5
COc1cc(SC)ccc1C(=O)Nc1cccc(S(=O)(=O)NC2=NCCC2)c1	-20	0	5	5	15*
C[C@H]([C@H](O)c1ccccc1)N(C)C(=O)CN	1	-2	14	-2	21*
S=C(NCCCN1CCOCC1)N1CCN(c2nc(-c3ccccc3)cs2)CC1	-22*	9	10	-1	-8
Cc1noc(C)c1S(=O)(=O)Nc1ccc2c(c1)C(=O)N([C@@H](C)CO)C[C@@H](C)[C@@H](CN(C)Cc1ccncc1)OCCCC[C@@H](C)O2	1	1	-3	0	-2
O=C(Cc1ccncc1)NCC[C@@H]1CC[C@@H](NC(=O)C2CCC2)[C@H](CO)O1	1	-2	23	-2	-1
Cc1ccc(N2CC(C(=O)N(C)CC(=O)Nc3ccc(Cl)c(C(F)(F)F)c3)CC2=O)cc1 (stereo unspecified)	-36	0	9	9.2*	1
CCCCCCCCCCCCN1[C@@H](CC(=O)O)c2cc(C(F)(F)F)ccc2S1(=O)=O	10	17	-1	-1	·
O=C(c1cccnc1)N1C[C@H]2[C@@H](c3ccccc31)[C@H](CO)N2C(=O)Nc1cccc(F)c1	1	4	9	-1	0
S=C(NCCCn1ccnc1)Nc1ccc(Cl)cc1Cl	-23*	3	-1	-1	-5

Source: PubChem (Broad Institute)
